# CHO parental Ca: counter-screen for OX1R antagonists: effect in parental CHO cells; parental CHO-K1, ATP-induced calcium, Fluo-8 fluorescence; inhibition, % at 5.6 µM; actives 0.63% (n = 330,000); AID 463079;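 active means inhibition above that plate's mean sample inhibition plus 3 SD, cut at about 26% in these data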
#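 material = parental CHO cells | also added = ATP as calcium-mobilizing challenge | dosing = single point at 5.6 µM | detection = intracellular calcium via Fluo-8 no-wash fluorescent dye | read-out = % inhibition | benchmarks = low control ATP plus DMSO, high control DMSO only | repeats = one well per compound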
# TAAR1 antag: antagonists of human TAAR1; inhibition, % at 3 µM; CHO RD-HGA16 TAAR1, Fluo-8 calcium fluorescence, antagonist; actives 1.5% (n = 360,000); Q96RJ0;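 active means inhibition above a per-plate cutoff, the mean inhibition of test compounds on that plate plus 3 SD, cut at about 49% in these data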
#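 Test system – hTAAR1-expressing CHO RD-HGA16 cells, Gα16-coupled · Also added – β-PEA at EC80 concentration, post-compound challenge · Compound – 3 µM, single point · Incubation – dye loading 75 min at 37 °C, then 30 min room temperature · Measured by – Fluo-8 intracellular calcium dye fluorescence, real-time kinetic reads · Benchmarks – vehicle and agonist controls · Replicates – singlicate, one well per test compound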
# TAAR1 agonist: human TAAR1 agonism. CHO RD-HGA16 TAAR1, Fluo-8 calcium fluorescence; vehicle wells 0%, saturating PEA agonist 100%. activation, % at 3 µM. actives 0.99% (n = 360,000). Q96RJ0. AID 624467;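 active means activation above the mean activation of all test compounds in the run plus 3 SD, cut at about 38% in these data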
#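 Test system: RD-HGA16 (CHO) cells co-expressing Gα16 and hTAAR1 / Benchmarks: DMSO vehicle as 0%, PEA at EC100 as 100% / Repeats: no replicates (n 1) / Measure: % activation from peak over basal fluorescence ratio, DMSO-to-PEA scaled / Timing: 17-24 h plating, Fluo-8 75 min 37 °C, 30 min RT / Technique: kinetic Fluo-8 calcium fluorescence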
# GPR7 antagonist: blocks human GPR7 receptor signaling | GPR7-expressing cells, fluorescence antagonist assay | inhibition, % at 4.4 µM | actives 1.1% (n = 290,000) | AID 1861; in the data active means inhibition above about 16%, passing the limit was not always enough;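 further: cells stimulated with the agonist NPW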
# OX1R antag-1: blocks the human orexin 1 receptor; OX1R-expressing cells, FRET antagonist read-out; inhibition, % at 6.6 µM; actives 1.8% (n = 330,000); in the data active means inhibition mostly above about 38%, no sharp cut-off; inactive means mostly below about 40%
# Target sequence (O43613 whole entry, looked up): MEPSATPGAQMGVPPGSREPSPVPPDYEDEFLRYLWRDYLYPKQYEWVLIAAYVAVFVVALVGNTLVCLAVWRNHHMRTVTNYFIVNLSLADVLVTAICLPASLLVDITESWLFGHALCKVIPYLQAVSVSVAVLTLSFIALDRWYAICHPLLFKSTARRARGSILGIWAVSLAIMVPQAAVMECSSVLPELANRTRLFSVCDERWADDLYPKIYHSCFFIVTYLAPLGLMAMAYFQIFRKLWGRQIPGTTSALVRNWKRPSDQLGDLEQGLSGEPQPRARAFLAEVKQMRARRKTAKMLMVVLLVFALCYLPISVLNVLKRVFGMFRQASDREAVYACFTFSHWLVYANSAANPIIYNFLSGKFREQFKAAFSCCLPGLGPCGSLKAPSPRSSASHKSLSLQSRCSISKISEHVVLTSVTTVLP
# OX1R antag-2: human HCRTR1 antagonism; O43613; CHO/OX1R cells, Fluo-8 calcium fluorescence, orexin A; inhibition, % at 5 µM; actives 0.43% (n = 330,000);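 active means inhibition above its plate's threshold, mean inhibition of all tested compounds on the plate plus 3 SD, cut at about 37% in these data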
# Numbers stand for hits; – = inactive; · = no result given. This is a sample that favours compounds with a hit; in the whole collection about 4.6% have one here.
SMILES,CHO parental Ca,TAAR1 antag,TAAR1 agonist,GPR7 antagonist,OX1R antag-1,OX1R antag-2
CCOC(=O)C1=CCN(S(=O)(=O)c2cccc(Cl)c2)C1c1ccc(Cl)c(Cl)c1 (stereo unspecified),·,–,–,·,·,·
COc1ccc(CCNc2nc(-c3cccnc3)nc3ccccc23)cc1OC,–,63.3,–,–,–,–
COCc1[nH]nc2c1C(c1ccc(OC)c(OC)c1)C(C#N)=C(N)O2 (stereo unspecified),–,–,–,–,–,–
O=C(/C=C/c1ccccc1)Nc1nc(-c2ccncc2)cs1,–,50,–,–,–,–
COc1ccc2oc(C(=O)OC(C)C(=O)N(C)c3ccccc3)c(C)c2c1 (stereo unspecified),–,–,–,·,–,–
CC(=O)Nc1ccc(NC(=O)CSc2nnc3ccc(-c4cccnc4)nn23)cc1,–,–,–,·,49.9,–
CC1=C(C(=O)N(C(C)C)C(C)C)CC(CC(=O)NC2CCCC2)C(=O)N1CCC1=CCCCC1 (stereo unspecified),·,–,–,·,·,·
O=C(CSc1ncnc2c1cnn2-c1ccccc1)Nc1ccccc1,–,–,40,–,–,–
COC(=O)[C@]12C[C@H](CC(=O)N3CCN(C(=O)c4ccco4)CC3)C(=O)N(Cc3ccc4c(c3)OCO4)C1=C[C@H](COCc1ccccc1)O[C@@H]2C,·,–,–,·,·,·
O=S(=O)(NCc1csc(-c2cccnc2)n1)c1ccc(Cl)s1,–,–,–,–,41,–
c1ccc(Cc2cnc(N3CCN(Cc4ccc5c(c4)OCCO5)CC3)nc2)cc1,·,–,–,·,·,·
Cc1coc2c(C)c3oc(=O)c(CCC(=O)N[C@@H](C)C(=O)N[C@@H](Cc4ccccc4)C(=O)O)c(C)c3cc12,–,–,–,–,44.8,–
COc1ccccc1-c1cc2nc(NCCc3ccc(S(N)(=O)=O)cc3)ccn2n1,·,56,–,·,·,·
COc1ccc(N(S(=O)(=O)c2ccccc2)S(=O)(=O)c2ccccc2)c(N)c1,–,51,–,·,–,–
CCC1(c2ccccc2)NC(=O)N(CC(=O)NCCN2C(=O)S/C(=C\c3cccnc3)C2=O)C1=O (stereo unspecified),–,–,–,·,57,–
O=C(NC(CC1=CCCCC1)c1ccccc1)C(F)(F)F (stereo unspecified),·,–,–,·,·,·
O=C1NC(Cc2ccccc2)c2nc3ccc(F)cc3c(=O)n2-c2cc3ccccc3cc21 (stereo unspecified),·,49,–,·,·,·
CC(C)c1ccc(CC(=O)N2CCC2(C)C(=O)Nc2cnc3ccccc3c2)cc1 (stereo unspecified),·,–,–,·,·,·
CCN(CC)S(=O)(=O)c1cccc(NC(=O)CSc2nc3ccccc3[nH]2)c1,31,–,–,–,53,44
c1ccc(-c2nc(-n3nc4ccccc4n3)nc3ccccc23)cc1,–,65,–,–,–,–
Cc1ccc(S(=O)(=O)N/N=C2/CCCCC2C2CCCCC2)cc1[N+](=O)[O-] (stereo unspecified),–,–,–,–,–,–
N=c1oc2c3c4c(cc2cc1C(=O)Nc1ccccc1)CCCN4CCC3,62,·,·,–,95,94
c1coc(-c2nc3ccccc3nc2-c2ccco2)c1,–,–,–,–,43,–
Cc1cc(C)cc(NC(=O)Nc2ccc(-n3ccc(C(F)(F)F)n3)cc2)c1,40,–,–,–,54,54
Cc1ccc(CNc2nc(-c3cccnc3)nc3ccccc23)cc1,–,–,–,–,–,–
SMILES,CHO parental Ca,TAAR1 antag,TAAR1 agonist,GPR7 antagonist,OX1R antag-1,OX1R antag-2
Cc1ccccc1OCCn1c(C)nc2ccccc21,35,–,–,–,–,–
COc1ccc(-c2cc(C(F)(F)F)c(C#N)c(SCC(=O)Nc3nc(C)co3)n2)cc1,–,·,·,–,–,–
COc1ccc(OCCOC(=O)c2[nH]c(C)c(C(C)=O)c2C)cc1,45,–,–,–,–,–
CC(=O)N1N=C(c2cccc(NS(C)(=O)=O)c2)CC1c1cccs1 (stereo unspecified),–,–,–,–,–,–
O=C(C[C@H]1C/C=C\C[C@H](Cc2ccc(F)cc2)C(=O)O[C@@H](c2ccccc2)CNC1=O)N[C@H](CO)Cc1ccccc1,–,–,54.6,·,–,–
COc1ccc(CN(C)C(=O)c2cc(S(=O)(=O)NCc3ccccc3)ccc2C)c(OC)c1,–,–,–,·,33,–
CCCCS(=O)(=O)N1CCCc2nc(-c3ccccc3)ccc21,·,–,–,·,·,·
O=C(Nc1cccc(C(F)(F)F)c1)C1Cc2c(-c3ccco3)ccnc2O1 (stereo unspecified),·,–,–,·,·,·
Cc1ccc(S(=O)(=O)N2C[C@H]3n4c(=O)ccc(=O)n4C[C@H](OC(=O)NCc4ccccc4F)[C@@]3(O)C2)cc1,·,–,–,·,·,·
Cc1ccc(S(=O)(=O)N2[C@@H](c3ccc(Br)cc3)C(C(=O)O)=CC[C@H]2c2ccc(C(C)C)cc2)cc1,75,–,–,·,–,54
CCCn1c(SCC(=O)NCCc2ccccc2)nnc1-c1ccccn1,–,–,–,–,–,–
Cc1ccccc1CSc1nnc(C)c(=O)[nH]1,–,–,–,17,–,–
CC(C)Cn1c(N)c(C(=O)COC(=O)Cc2cccc(C(F)(F)F)c2)c(=O)n(C)c1=O,55,–,–,·,–,–
Cc1cc(C)c(C)c(S(=O)(=O)N2CCC(C(=O)OCC(=O)N3c4ccccc4NC(=O)C3(C)C)CC2)c1C,–,49,–,–,–,–
CN1NC(=O)c2ccccc2NC1=S,·,–,–,·,·,·
CN1CCN(Cc2c(O)ccc3occ(C(=O)c4ccccc4)c23)CC1,–,–,–,–,–,–
COc1ccccc1-c1cnc(C(O)c2cc(C)ccc2C)[nH]1 (stereo unspecified),·,–,–,·,·,·
COc1ccc(C2CC(=O)C(c3ccc(C(C)=O)cc3)=CN2Cc2ccccc2)cc1 (stereo unspecified),·,–,–,·,·,·
CCOC1=C2CN(S(=O)(=O)c3ccc(C)cc3)[C@H](c3ccccc3)C[C@@H]2N(S(=O)(=O)c2ccc(C)cc2)[C@H](c2ccccc2)C1,·,–,–,·,·,·
O=C1NC[C@@H](c2ccccc2)OC(=O)[C@@H](Cc2ccc(F)cc2)C/C=C\C[C@@H]1CC(=O)N(CCO)Cc1ccccc1,–,69,38,·,–,–
CC1(C(=O)NS(=O)(=O)c2cccs2)CCN1C(=O)CC1CCCC1 (stereo unspecified),·,–,–,·,·,·
CN1CCN(c2ccc([N+](=O)[O-])cc2/C=N/NC(=O)c2cccc([N+](=O)[O-])c2)CC1,–,–,–,–,66,–
CC(NS(=O)(=O)c1ccc(Br)cc1F)[C@H](O)c1ccccc1 (stereo partly specified),·,–,–,·,·,·
Cc1ccc(-n2cc(CN3CCC(CO)(Cc4cccc(C(F)(F)F)c4)CC3)cn2)cc1,–,–,44,–,–,–
Cn1c(=O)oc2cc(S(=O)(=O)N3CCN(c4ccccc4F)CC3)ccc21,–,–,–,–,–,–
CCOc1cc(OCC)cc(C(=O)N2CCC[C@@H]2C(=O)N2CCC[C@H]2C(=O)NCc2ccccc2)c1,·,–,–,·,·,·
CCc1ccc(NC(=O)CCC(=O)c2ccc(C)cc2)cc1,31,–,–,–,–,–

# Compound activity: PubChem, The Scripps Research Institute Molecular Screening Center
